Measured values taken from ChEMBL document CHEMBL5674876, “Epigenetic Activation of Pro-angiogenic Signaling Pathways in Human Endothelial Progenitors Increases Vasculogenesis” (Stem Cell Reports, 2017).
Activity calls are given as the source filed them. No cut-off for these calls is given here.

Key:
[1] = tested on: HUVEC; assay: Effect on pro-angiogenic property in human umbilical cord derived endothelial colony forming cells assessed as increase in CXCL12 level by qRT-PCR analysis; type: functional, cell-based
[2] = tested on: HUVEC; assay: Effect on pro-angiogenic property in human umbilical cord derived endothelial colony forming cells assessed as increase in CXCR4 level by qRT-PCR analysis; type: functional, cell-based
[3] = tested on: Umbilical cord derived endothelial colony forming cell; assay: Activation of WNT pro-angiogenic pathway in human umbilical cord derived endothelial colony forming cells by measuring EGR1 level in presence of panobinostat by qRT-PCR analysis; type: cell-based; settings: filed as activator
[4] = tested on: HUVEC; assay: Effect on human umbilical cord derived endothelial colony forming cells assessed as reversal of decrease in H3 acetylation level in presence of panobinostat measured after 24 hrs of drug removal by qRT-PCR analysis; type: functional, cell-based
[5] = tested on: HUVEC; assay: Effect on pro-angiogenic property in human umbilical cord derived endothelial colony forming cells assessed as increase in FZD7 level in presence of panobinostat by qRT-PCR analysis; type: functional, cell-based
[6] = tested on: HUVEC; assay: Effect on pro-angiogenic property in human umbilical cord derived endothelial colony forming cells assessed as increase in ERK2 protein phosphorylation by Western blotting analysis; type: functional, cell-based
[7] = tested on: HUVEC; assay: Effect on pro-angiogenic property in human umbilical cord derived endothelial colony forming cells assessed as increase in KDR level in presence of panobinostat by qRT-PCR analysis; type: functional, cell-based
[8] = molecular target: Histone-lysine N-methyltransferase EZH2 (Homo sapiens) (UniProt Q15910); assay: Inhibition of EZH2 in human umbilical cord derived endothelial colony forming cells assessed as decrease in H3K9me3 level at 0.01 to 5 uM measured after 24 to 72 hrs by Western blotting analysis; type: cell-based; settings: Umbilical cord derived endothelial colony forming cell, dose 0.01-5 µM, time 24-72 hrs
How it was run: (§1)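 Human cord-blood ECFC clones, at least three independent, passages 3–6, grown in EGM-2 with 10% FBS. Histone methylation marks were assessed by western blot, with total histone H3 and H4 as loading controls.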

[9] = tested on: HUVEC; assay: Downregulation of DKK1 in human umbilical cord derived endothelial colony forming cells by qRT-PCR analysis; type: functional, cell-based
[10] = tested on: HUVEC; assay: Effect on human umbilical cord derived endothelial colony forming cells assessed as decrease in H3 acetylation level in presence of panobinostat measured after removal of drug
[11] = molecular target: Histone-lysine N-methyltransferase EZH2 (Homo sapiens) (UniProt Q15910); assay: Inhibition of EZH2 in human umbilical cord derived endothelial colony forming cells assessed as decrease in H3K27me2 level for 24 to 72 hrs by Western blotting analysis; type: cell-based; settings: Umbilical cord derived endothelial colony forming cell, dose 0.01-5 µM, time 24-72 hrs; how it was run: as §1
[12] = tested on: HUVEC; assay: Effect on pro-angiogenic property in human umbilical cord derived endothelial colony forming cells assessed as increase in VEGFR2 protein phosphorylation by Western blotting analysis; type: functional, cell-based
[13] = tested on: Umbilical cord derived endothelial colony forming cell; assay: Activation of WNT pro-angiogenic pathway in human umbilical cord derived endothelial colony forming cells by measuring WNT4 level in presence of panobinostat by qRT-PCR analysis; type: cell-based; settings: filed as activator
[14] = tested on: Umbilical cord derived endothelial colony forming cell; assay: Activation of WNT pro-angiogenic pathway in human umbilical cord derived endothelial colony forming cells by measuring FZD5 level in presence of panobinostat by qRT-PCR analysis; type: cell-based; settings: filed as activator
[15] = molecular target: Histone-lysine N-methyltransferase EZH2 (Homo sapiens) (UniProt Q15910); assay: Inhibition of EZH2 in human umbilical cord derived endothelial colony forming cells assessed as decrease in H3K27me2 level at 0.01 to 5 uM by Western blotting analysis; type: cell-based; settings: Umbilical cord derived endothelial colony forming cell, dose 0.01-5 µM, time 24-72 hrs, TDE = time-dependent effect; how it was run: as §1
[16] = tested on: Umbilical cord derived endothelial colony forming cell; assay: Activation of WNT pro-angiogenic pathway in human umbilical cord derived endothelial colony forming cells by measuring DKK3 level at 5 uM for 72 hrs in presence of panobinostat for 2 hrs by qRT-PCR analysis; type: cell-based; settings: filed as activator
[17] = molecular target: Histone deacetylase 1 (Homo sapiens) (UniProt Q13547); assay: Inhibition of deacetylase HDAC1 in human umbilical cord derived endothelial colony forming cells assessed as decrease in protein level by Western blotting analysis; type: cell-based; settings: Umbilical cord derived endothelial colony forming cell
How it was run: (§2)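 Cord-blood ECFCs were treated with an EZH2 inhibitor at 5 μM for 72 hr, then an HDAC inhibitor at 10 nM for 2 hr, or with vehicle. Levels of the epigenetic enzymes were read by western blot, with tubulin as loading control.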

[18] = tested on: Umbilical cord derived endothelial colony forming cell; assay: Activation of WNT pro-angiogenic pathway in human umbilical cord derived endothelial colony forming cells by measuring WNT9A level in presence of panobinostat by qRT-PCR analysis; type: cell-based; settings: filed as activator
[19] = tested on: HUVEC; assay: Effect on pro-angiogenic property in human umbilical cord derived endothelial colony forming cells assessed as increase in AKT protein phosphorylation by Western blotting analysis; type: functional, cell-based
[20] = tested on: HUVEC; assay: Effect on human umbilical cord derived endothelial colony forming cells assessed as reversal of increase in H3K4me3 level in presence of panobinostat measured after 24 hrs of drug removal by qRT-PCR analysis; type: functional, cell-based
[21] = tested on: HUVEC; assay: Effect on pro-angiogenic property in human umbilical cord derived endothelial colony forming cells assessed as increase in ANGPT2 level by qRT-PCR analysis; type: functional, cell-based
[22] = tested on: HUVEC; assay: Effect on pro-angiogenic property in human umbilical cord derived endothelial colony forming cells assessed as increase in intracellular CXCR4 protein phosphorylation by Western blotting analysis; type: functional, cell-based
[23] = tested on: HUVEC; assay: Effect on pro-angiogenic property in human umbilical cord derived endothelial colony forming cells assessed as formation of capillary network on matrigel at 5 uM for 72 hrs in presence of panobinostat; type: functional, cell-based
How it was run: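 Drug- or vehicle-pretreated ECFCs seeded at 5,000 cells/well on phenol-red-free growth-factor-reduced Matrigel in duplicate; after 24 hr stained with 5 μg/mL calcein 5 min at 37°C, imaged at 2.5×. Total tube length expressed as percentage of vehicle control ±SEM, three independent experiments.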

[24] = tested on: Umbilical cord derived endothelial colony forming cell; assay: Inhibition of H3K27 demethylase UTX in human umbilical cord derived endothelial colony forming cells assessed as decrease in protein level by Western blotting analysis; type: cell-based; how it was run: as §2
[25] = tested on: HUVEC; assay: Effect on pro-angiogenic property in human umbilical cord derived endothelial colony forming cells assessed as cell migration treated for 72 hrs measured by crystal violet staining analysis based gap closure assay; type: functional; settings: dose 0.1-5 µM
[26] = molecular target: Histone-lysine N-methyltransferase EZH2 (Homo sapiens) (UniProt Q15910); assay: Inhibition of EZH2 in human umbilical cord derived endothelial colony forming cells assessed as decrease in H4K20me3 level at 0.01 to 5 uM measured after 24 to 72 hrs by Western blotting analysis; type: cell-based; settings: Umbilical cord derived endothelial colony forming cell, dose 0.01-5 µM, time 24-72 hrs; how it was run: as §1
[27] = tested on: Mus musculus; assay: Activation of vasculogenesis in NOD/SCID immunodeficient mouse xenografted with drug pretreated human umbilical cord derived endothelial colony forming cells assessed as increase in formation of micro-capillaries in presence of panobinostat by H and E staining analysis; type: functional, organism-based
How it was run: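 ECFCs (4 × 10^6 cells/mL), drug cocktail-pretreated or not, mixed into 1.5 mg/mL type I collagen gels, polymerized 30 min at 37°C, held 18 hr in drug-free medium, implanted into flanks of 6–12-week-old NOD/SCID mice. Explants harvested at 3 weeks; H&E and anti-human CD31 staining; closed hCD31+ capillaries counted per area, n = 6 mice per group, ±SEM.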

[28] = tested on: Umbilical cord derived endothelial colony forming cell; assay: Activation of WNT pro-angiogenic pathway in human umbilical cord derived endothelial colony forming cells by measuring FZD7 level in presence of panobinostat by qRT-PCR analysis; type: cell-based; settings: filed as activator

Sequence of Histone-lysine N-methyltransferase EZH2 (Homo sapiens) (Q15910 whole entry, looked up): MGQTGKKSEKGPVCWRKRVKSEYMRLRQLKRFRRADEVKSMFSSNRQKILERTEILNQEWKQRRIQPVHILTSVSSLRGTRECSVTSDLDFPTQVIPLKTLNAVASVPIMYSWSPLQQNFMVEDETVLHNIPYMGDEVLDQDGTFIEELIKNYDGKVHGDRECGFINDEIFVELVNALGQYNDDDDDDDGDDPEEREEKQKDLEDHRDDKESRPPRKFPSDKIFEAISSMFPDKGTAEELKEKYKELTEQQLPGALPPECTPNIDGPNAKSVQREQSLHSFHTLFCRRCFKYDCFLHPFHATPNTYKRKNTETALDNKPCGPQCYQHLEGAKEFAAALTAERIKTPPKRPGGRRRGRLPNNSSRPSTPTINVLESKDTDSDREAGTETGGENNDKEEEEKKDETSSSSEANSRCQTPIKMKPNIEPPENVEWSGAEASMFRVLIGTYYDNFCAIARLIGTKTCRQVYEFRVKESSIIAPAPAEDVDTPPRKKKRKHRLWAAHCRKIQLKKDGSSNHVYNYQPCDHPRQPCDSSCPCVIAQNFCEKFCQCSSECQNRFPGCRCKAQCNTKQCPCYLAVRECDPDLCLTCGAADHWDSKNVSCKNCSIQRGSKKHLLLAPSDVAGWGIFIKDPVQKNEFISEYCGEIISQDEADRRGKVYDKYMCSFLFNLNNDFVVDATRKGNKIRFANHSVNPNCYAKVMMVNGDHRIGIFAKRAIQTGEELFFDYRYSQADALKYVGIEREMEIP
Sequence of Histone deacetylase 1 (Homo sapiens) (Q13547 whole entry): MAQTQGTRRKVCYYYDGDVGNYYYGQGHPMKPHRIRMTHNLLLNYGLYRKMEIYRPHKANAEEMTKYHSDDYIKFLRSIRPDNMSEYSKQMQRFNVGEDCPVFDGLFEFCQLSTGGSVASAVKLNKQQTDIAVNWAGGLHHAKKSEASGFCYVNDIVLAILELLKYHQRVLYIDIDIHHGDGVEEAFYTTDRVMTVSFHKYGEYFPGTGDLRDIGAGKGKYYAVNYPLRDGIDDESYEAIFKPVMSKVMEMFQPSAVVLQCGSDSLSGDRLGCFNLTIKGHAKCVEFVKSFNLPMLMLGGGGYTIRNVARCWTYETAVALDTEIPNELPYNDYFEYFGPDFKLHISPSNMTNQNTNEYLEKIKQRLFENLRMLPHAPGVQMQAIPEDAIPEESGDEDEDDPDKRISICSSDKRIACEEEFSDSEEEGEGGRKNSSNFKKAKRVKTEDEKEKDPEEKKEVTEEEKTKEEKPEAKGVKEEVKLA

With `CCCc1cc(C)[nH]c(=O)c1CNC(=O)c1cc(-c2ccnc(N3CCN(C)CC3)c2)cc2c1cnn2C(C)C` the Activity [1] was “Active”, the Activity [2] was “Active” and the Activity [3] was “Active”. For the same molecule, the Activity [4] was “Active”, the Activity [5] was “Active” and the Activity [6] was “Active”. The Activity [7] was “Active”, the inhibition [8] was “inactive” and the Activity [9] was “Active”. The Activity [10] was “Active”, the inhibition [11] was “Dose-Dependent Effect” and the Activity [12] was “Active”. For the same molecule, the Activity [13] was “Active”, the Activity [14] was “Active” and the inhibition [15] was “Tde”. For the same molecule, the Activity [16] was “Active”, the inhibition [17] was “inactive” and the Activity [18] was “Active”. The Activity [19] was “Active”, the Activity [20] was “Active” and the Activity [21] was “Active”. The Activity [22] was “Active”, the Activity [23] was “Active” and the inhibition [24] was “inactive”. For the same molecule, the Activity [25] was “Dose-Dependent Effect”, the inhibition [26] was “inactive” and the Activity [27] was “Active”. The Activity [28] was “Active”.
